Experimental data: ChEMBL document CHEMBL5724801, “EUbOPEN Chemogenomics Library - Multiplex” (2024)
Values joined by “and” are separate entries in the source; they are usually repeats but may differ in a detail not shown here. Equal values may be shown once.

Tests used:
Format in all cases: toxicity, cell-based
[1] = system: Fibroblast; experiment: Multiplex assay against human fibroblast
How it was run: (§1)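 With compound added, live cells were imaged on a CQ1 microscope at 37°C and 5% CO2; staining with Hoechst33342, BioTracker Green Microtubule Cytoskeleton Dye, MitoTracker Red and Annexin V Alexa Fluor 680 had been done at seeding. The CellPathfinder machine-learning gating scheme split cells into Hoechst high-intensity objects or normal cells, normal cells into healthy, pyknosed or fragmented nuclei, and pyknosed cells into mitotic or apoptotic. The tubulin, mitochondrial-mass and membrane-permeability phenotypes are per cents of healthy-nucleus cells.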

[2] = system: U2OS; experiment: Multiplex assay against U2OS; conditions: human; how it was run: as §1
[3] = system: HEK-293T; experiment: Multiplex assay against HEK293T; conditions: human; how it was run: as §1
[4] = 12 h, 1 µM, compound concentration 1 uM
[5] = 12 h, 10 µM, compound concentration 10 uM
[6] = 24 h, 1 µM, compound concentration 1 uM
[7] = 24 h, 10 µM, compound concentration 10 uM
[8] = 48 h, 1 µM, compound concentration 1 uM
[9] = 48 h, 10 µM, compound concentration 10 uM

## CC(C)[C@H](C(=O)Nc1ccc(C(=O)NO)cc1)c1ccccc1 [AR-42]
[1]; [4]
  Population Apoptotic (%): 28.12% and 16.67%
  Population Fragmented Nuclei (%): 8.81% and 7.87%
  Population Healthy Nuclei (%): 74.61% and 85.39%
  Population Hoechst High Intensity Objects (%): 0%
  Population Membrane Permeable-Phenotype (%): 3.47% and 2.63%
  Population Mitochondria Different-Phenotype (%): 4.17% and 7.89%
  Population Mitotic Cells (%): 71.88% and 83.33%
  Population Normal (%): 100%
  Population Pyknosed Nuclei (%): 16.58% and 6.74%
  Population Tubulin-Different-Phenotype (%): 4.17% and 7.24%
  Total Cell Count: 193 and 178
[1]; [5]
  Population Apoptotic (%): 32% and 26.67%
  Population Fragmented Nuclei (%): 10.88% and 4.5%
  Population Healthy Nuclei (%): 76.17% and 88.74%
  Population Hoechst High Intensity Objects (%): 0%
  Population Membrane Permeable-Phenotype (%): 6.8% and 2.54%
  Population Mitochondria Different-Phenotype (%): 5.44% and 5.58%
  Population Mitotic Cells (%): 68% and 73.33%
  Population Normal (%): 100%
  Population Pyknosed Nuclei (%): 12.95% and 6.76%
  Population Tubulin-Different-Phenotype (%): 7.48% and 5.58%
  Total Cell Count: 193 and 222
[1]; [6]
  Population Apoptotic (%): 40% and 44.44%
  Population Fragmented Nuclei (%): 11.98% and 8.95%
  Population Healthy Nuclei (%): 80.21% and 86.32%
  Population Hoechst High Intensity Objects (%): 0%
  Population Membrane Permeable-Phenotype (%): 2.6% and 3.05%
  Population Mitochondria Different-Phenotype (%): 2.6% and 3.66%
  Population Mitotic Cells (%): 60% and 55.56%
  Population Normal (%): 100%
  Population Pyknosed Nuclei (%): 7.81% and 4.74%
  Population Tubulin-Different-Phenotype (%): 1.95% and 1.83%
  Total Cell Count: 192 and 190
[1]; [7]
  Population Apoptotic (%): 50% and 57.14%
  Population Fragmented Nuclei (%): 11.56% and 10.3%
  Population Healthy Nuclei (%): 79.19% and 83.69%
  Population Hoechst High Intensity Objects (%): 0%
  Population Membrane Permeable-Phenotype (%): 3.65% and 0%
  Population Mitochondria Different-Phenotype (%): 4.38% and 6.67%
  Population Mitotic Cells (%): 50% and 42.86%
  Population Normal (%): 100%
  Population Pyknosed Nuclei (%): 9.25% and 6.01%
  Population Tubulin-Different-Phenotype (%): 3.65% and 2.56%
  Total Cell Count: 173 and 233
[1]; [8]
  Population Apoptotic (%): 37.5% and 50%
  Population Fragmented Nuclei (%): 15.15% and 11.46%
  Population Healthy Nuclei (%): 76.77% and 82.29%
  Population Hoechst High Intensity Objects (%): 0%
  Population Membrane Permeable-Phenotype (%): 1.32% and 1.27%
  Population Mitochondria Different-Phenotype (%): 19.74% and 7.59%
  Population Mitotic Cells (%): 62.5% and 50%
  Population Normal (%): 100%
  Population Pyknosed Nuclei (%): 8.08% and 6.25%
  Population Tubulin-Different-Phenotype (%): 2.63% and 3.8%
  Total Cell Count: 198 and 192
[1]; [9]
  Population Apoptotic (%): 31.48% and 89.58%
  Population Fragmented Nuclei (%): 17.84% and 9.95%
  Population Healthy Nuclei (%): 52.97% and 64.92%
  Population Hoechst High Intensity Objects (%): 0%
  Population Membrane Permeable-Phenotype (%): 1.02% and 3.23%
  Population Mitochondria Different-Phenotype (%): 21.43% and 8.06%
  Population Normal (%): 100%
  Population Pyknosed Nuclei (%): 29.19% and 25.13%
  Total Cell Count: 185 and 191
[2]; [4]
  Population Apoptotic (%): 27.71% and 34.88%
  Population Fragmented Nuclei (%): 2.59% and 3.95%
  Population Healthy Nuclei (%): 77.88% and 71.75%
  Population Hoechst High Intensity Objects (%): 0%
  Population Membrane Permeable-Phenotype (%): 0.6% and 1.57%
  Population Mitochondria Different-Phenotype (%): 0.3% and 7.87%
  Population Mitotic Cells (%): 72.29% and 65.12%
  Population Normal (%): 100%
  Population Pyknosed Nuclei (%): 19.53% and 24.29%
  Population Tubulin-Different-Phenotype (%): 0.6% and 0%
  Total Cell Count: 425 and 177
[2]; [5]
  Population Apoptotic (%): 22.08% and 11.11%
  Population Fragmented Nuclei (%): 2.31% and 1.96%
  Population Healthy Nuclei (%): 75.5% and 80.39%
  Population Hoechst High Intensity Objects (%): 0%
  Population Membrane Permeable-Phenotype (%): 0.38% and 3.25%
  Population Mitochondria Different-Phenotype (%): 0% and 2.44%
  Population Mitotic Cells (%): 77.92% and 88.89%
  Population Normal (%): 100%
  Population Pyknosed Nuclei (%): 22.19% and 17.65%
  Population Tubulin-Different-Phenotype (%): 0.76% and 0.81%
  Total Cell Count: 347 and 153
[2]; [6]
  Population Apoptotic (%): 34.74% and 52.56%
  Population Fragmented Nuclei (%): 5.86% and 12.17%
  Population Healthy Nuclei (%): 51.35% and 46.56%
  Population Hoechst High Intensity Objects (%): 0%
  Population Membrane Permeable-Phenotype (%): 1.75% and 5.68%
  Population Mitochondria Different-Phenotype (%): 0% and 5.68%
  Population Mitotic Cells (%): 65.26% and 47.44%
  Population Normal (%): 100%
  Population Pyknosed Nuclei (%): 42.79% and 41.27%
  Population Tubulin-Different-Phenotype (%): 4.82% and 3.41%
  Total Cell Count: 444 and 189
[2]; [7]
  Population Apoptotic (%): 38.59% and 30.67%
  Population Fragmented Nuclei (%): 5.97% and 3.36%
  Population Healthy Nuclei (%): 39.1% and 46.31%
  Population Hoechst High Intensity Objects (%): 0%
  Population Membrane Permeable-Phenotype (%): 3.82% and 5.8%
  Population Mitochondria Different-Phenotype (%): 0% and 2.9%
  Population Mitotic Cells (%): 61.41% and 69.33%
  Population Normal (%): 100%
  Population Pyknosed Nuclei (%): 54.93% and 50.34%
  Population Tubulin-Different-Phenotype (%): 6.87% and 8.7%
  Total Cell Count: 335 and 149
[2]; [8]
  Population Apoptotic (%): 73.08% and 85.05%
  Population Fragmented Nuclei (%): 10.42% and 6.52%
  Population Healthy Nuclei (%): 25.06% and 35.33%
  Population Hoechst High Intensity Objects (%): 0.25% and 0%
  Population Membrane Permeable-Phenotype (%): 14.85% and 23.08%
  Population Mitochondria Different-Phenotype (%): 0% and 10.77%
  Population Mitotic Cells (%): 26.92% and 14.95%
  Population Normal (%): 99.75% and 100%
  Population Pyknosed Nuclei (%): 64.52% and 58.15%
  Population Tubulin-Different-Phenotype (%): 30.69% and 30.77%
  Total Cell Count: 404 and 184
[2]; [9]
  Population Apoptotic (%): 83.05% and 91.57%
  Population Fragmented Nuclei (%): 2.34% and 3.4%
  Population Healthy Nuclei (%): 38.46% and 40.14%
  Population Hoechst High Intensity Objects (%): 0% and 0.68%
  Population Membrane Permeable-Phenotype (%): 18.26% and 44.07%
  Population Mitochondria Different-Phenotype (%): 0% and 1.69%
  Population Mitotic Cells (%): 16.95% and 8.43%
  Population Normal (%): 100% and 99.32%
  Population Pyknosed Nuclei (%): 59.2% and 56.46%
  Population Tubulin-Different-Phenotype (%): 34.78% and 18.64%
  Total Cell Count: 299 and 148
[3]; [4]
  Population Apoptotic (%): 11.9% and 3.88%
  Population Fragmented Nuclei (%): 1.31% and 2.38%
  Population Healthy Nuclei (%): 54.83% and 20.83%
  Population Hoechst High Intensity Objects (%): 0% and 0.59%
  Population Membrane Permeable-Phenotype (%): 0.95% and 0%
  Population Mitochondria Different-Phenotype (%): 22.38% and 11.43%
  Population Mitotic Cells (%): 88.1% and 96.12%
  Population Normal (%): 100% and 99.41%
  Population Pyknosed Nuclei (%): 43.86% and 76.79%
  Total Cell Count: 383 and 169
[3]; [5]
  Population Apoptotic (%): 11.02% and 12.75%
  Population Fragmented Nuclei (%): 2.96% and 3.72%
  Population Hoechst High Intensity Objects (%): 0.37% and 0%
  Population Membrane Permeable-Phenotype (%): 0% and 3.12%
  Population Mitotic Cells (%): 88.98% and 87.25%
  Population Normal (%): 99.63% and 100%
  Population Pyknosed Nuclei (%): 43.7% and 79.26%
  Population Tubulin-Different-Phenotype (%): 5.56% and 9.38%
  Total Cell Count: 271 and 188
[3]; [6]
  Population Apoptotic (%): 31.4% and 16.41%
  Population Fragmented Nuclei (%): 3.26% and 2.2%
  Population Healthy Nuclei (%): 63.86% and 27.47%
  Population Hoechst High Intensity Objects (%): 0%
  Population Membrane Permeable-Phenotype (%): 0.43% and 0%
  Population Mitochondria Different-Phenotype (%): 22.55% and 10%
  Population Mitotic Cells (%): 68.6% and 83.59%
  Population Normal (%): 100%
  Population Pyknosed Nuclei (%): 32.88% and 70.33%
  Population Tubulin-Different-Phenotype (%): 18.3% and 14%
  Total Cell Count: 368 and 182
[3]; [7]
  Population Apoptotic (%): 25.32% and 20.83%
  Population Fragmented Nuclei (%): 1.5% and 2.78%
  Population Healthy Nuclei (%): 68.8% and 30.56%
  Population Hoechst High Intensity Objects (%): 0% and 0.55%
  Population Membrane Permeable-Phenotype (%): 1.09% and 1.82%
  Population Mitochondria Different-Phenotype (%): 14.21% and 14.55%
  Population Mitotic Cells (%): 74.68% and 79.17%
  Population Normal (%): 100% and 99.45%
  Population Pyknosed Nuclei (%): 29.7% and 66.67%
  Population Tubulin-Different-Phenotype (%): 2.73% and 3.64%
  Total Cell Count: 266 and 181
[3]; [8]
  Population Apoptotic (%): 38.66% and 18.09%
  Population Fragmented Nuclei (%): 3.58% and 2.58%
  Population Healthy Nuclei (%): 60.9% and 36.77%
  Population Hoechst High Intensity Objects (%): 1.18% and 0%
  Population Membrane Permeable-Phenotype (%): 0.49% and 3.51%
  Population Mitochondria Different-Phenotype (%): 58.33% and 29.82%
  Population Mitotic Cells (%): 61.34% and 81.91%
  Population Normal (%): 98.82% and 100%
  Population Pyknosed Nuclei (%): 35.52% and 60.65%
  Population Tubulin-Different-Phenotype (%): 21.57% and 47.37%
  Total Cell Count: 339 and 155
[3]; [9]
  Population Apoptotic (%): 22.22% and 36.27%
  Population Fragmented Nuclei (%): 2.93% and 2.55%
  Population Healthy Nuclei (%): 66.95% and 32.48%
  Population Hoechst High Intensity Objects (%): 0.42% and 0%
  Population Membrane Permeable-Phenotype (%): 5% and 3.92%
  Population Mitochondria Different-Phenotype (%): 22.5% and 11.76%
  Population Mitotic Cells (%): 77.78% and 63.73%
  Population Normal (%): 99.58% and 100%
  Population Pyknosed Nuclei (%): 30.13% and 64.97%
  Population Tubulin-Different-Phenotype (%): 9.38% and 15.69%
  Total Cell Count: 240 and 157
